Source: ChEMBL document CHEMBL3739258, “Click-based synthesis of bromotyrosine alkaloid analogs as potential anti-biofilm leads for SAR studies” (Bioorg Med Chem Lett, 2015)

How the values were obtained:
Pseudoalteromonas ulvae [1] = assay: Antibiofilm activity against Pseudoalteromonas ulvae TC14 assessed as microbial adhesion at 200 uM after 15 hrs by Syto61 based-fluorescence analysis relative to control; assay type: functional
In short: (§1)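 Cells grown in VNSS at 20 °C to stationary phase, centrifuged, and resuspended in sterile artificial seawater to OD600 0.2–0.4. Suspension incubated with compound at 200 µM in triplicate for 15 h at 20 °C. Loose cells removed with three washes in 36 g/L NaCl. Attached cells stained 10 min at room temperature with 40 µmol/L Syto 61, then washed and the stain solubilised. Fluorescence read at ex 615/em 670 nm against untreated adhesion-control wells.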

[2] = tested on: Pseudoalteromonas lipolytica; assay: Antibiofilm activity against Pseudoalteromonas lipolytica TC8 assessed as microbial adhesion at 200 uM after 15 hrs by Syto61 based-fluorescence analysis relative to control; assay type: functional; in short: as §1
Paracoccus sp. [3] = assay: Antibiofilm activity against Paracoccus sp. 4M6 assessed as microbial adhesion at 200 uM after 15 hrs by Syto61 based-fluorescence analysis relative to control; assay type: functional; in short: as §1
[4] = tested on: Pseudoalteromonas lipolytica; assay: Antibiofilm activity against Pseudoalteromonas lipolytica TC8 assessed as reduction in adhesion after 15 hrs by Syto61 based-fluorescence analysis relative to control; assay type: functional; conditions: TC8, 15 h
In short: (§2)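 Adhesion assay: cells from a 20 °C VNSS stationary-phase culture were resuspended in artificial seawater (OD600 0.2–0.4). They were exposed to a range of compound concentrations in triplicate for 15 h at 20 °C, then washed with 36 g/L NaCl and stained 10 min with 40 µmol/L Syto 61. Fluorescence was read at ex 615/em 670 nm relative to bacteria-only controls. EC50 came from dose-response curve fitting.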

[5] = Toxicity in Paracoccus sp. 4M6 assessed as effect on viability at 100 uM after 6 hrs by resazurin-staining assay relative to control
In short: (§3)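 Strains grown in VNSS at 20 °C. Bacterial suspension added to VNSS wells containing compound at 100 µM, triplicate, with solvent and untreated controls. OD600 followed hourly for 6 h. Resazurin was then added and fluorescence read after 2 h. Percent viability was calculated as in the Syto 61 adhesion assay.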

Pseudoalteromonas ulvae [6] = assay: Antibiofilm activity against Pseudoalteromonas ulvae TC14 assessed as reduction in adhesion after 15 hrs by Syto61 based-fluorescence analysis relative to control; assay type: functional; conditions: TC14, 15 h; in short: as §2
Paracoccus sp. [7] = assay: Antibiofilm activity against Paracoccus sp. 4M6 assessed as reduction in adhesion after 15 hrs by Syto61 based-fluorescence analysis relative to control; assay type: functional; conditions: Paracoccus sp. (in: a-proteobacteria), 4M6, 15 h; in short: as §2
[8] = Toxicity in Pseudoalteromonas ulvae TC14 assessed as effect on viability at 100 uM after 6 hrs by resazurin-staining assay relative to control; in short: as §3
[9] = Toxicity in Pseudoalteromonas lipolytica TC8 assessed as growth inhibition at 100 uM after 15 hrs by Syto61 based-fluorescence analysis relative to control
[10] = Toxicity in Paracoccus sp. 4M6 assessed as growth inhibition at 100 uM after 15 hrs by Syto61 based-fluorescence analysis relative to control
[11] = Toxicity in Pseudoalteromonas lipolytica TC8 assessed as effect on viability at 100 uM after 6 hrs by resazurin-staining assay relative to control; in short: as §3
[12] = Toxicity in Pseudoalteromonas ulvae TC14 assessed as growth inhibition at 100 uM after 15 hrs by Syto61 based-fluorescence analysis relative to control

Row | EC50 [4] | EC50 (Pseudoalteromonas ulvae [6]) | EC50 (Paracoccus sp. [7]) | Compound | Activity (Pseudoalteromonas ulvae [1]) | Activity [2] | Activity (Paracoccus sp. [3]) | Activity [5] | Activity [8] | Activity [9] | Activity [10] | Activity [11] | Activity [12]
1 | – | – | – | COc1ccc(Cn2cc(C(=O)NCCc3cnc[nH]3)nn2)cc1Br | >75% | >75% | >75% | – | – | – | – | – | –
2 | – | – | – | COc1ccc(CCn2cc(C(=O)NCCNC(=N)N)nn2)cc1Br.O=C(O)C(F)(F)F | >75% | >75% | >75% | – | – | – | – | – | –
3 | 170 µM | 72.9 µM | 196 µM | O=C(NCCc1ccc(O)cc1)c1cn(CCc2ccc(O)cc2)nn1 | 16% | 43% | 44.5% | Non-toxic | Non-toxic | Non-toxic | Non-toxic | Non-toxic | –
4 | 17.9 µM | 9.3 µM | 144 µM | CC1(C)S[C@@H]2[C@H](NC(=O)[C@H](N)c3ccccc3)C(=O)N2[C@H]1C(=O)O [AMPICILLIN] | 4.9% | 8.9% | 33.9% | Toxic | Toxic | Toxic | Toxic | Toxic | –
5 | 113 µM | 69.3 µM | 156 µM | O=C(NCCc1ccc(O)cc1)c1cn(CCc2ccc(O)c(Br)c2)nn1 | 31.4% | 35% | 43.4% | Non-toxic | Non-toxic | Non-toxic | Non-toxic | Non-toxic | –
6 | – | – | – | COc1ccc(Cn2cc(C(=O)NCCN)nn2)cc1Br.O=C(O)C(F)(F)F | >75% | >75% | >75% | – | – | – | – | – | –
7 | – | – | – | O=C(NCCc1cnc[nH]1)c1cn(CCc2ccc(O)cc2)nn1 | >75% | >75% | >75% | – | – | – | – | – | –
8 | 124 µM | 40.2 µM | 84 µM | COc1ccc(Cn2cc(C(=O)NCCc3cc(Br)c(O)c(Br)c3)nn2)cc1Br | 23.3% | 40% | 37.9% | Non-toxic | Non-toxic | Non-toxic | Non-toxic | Non-toxic | –
9 | – | – | – | O=C(NCCc1cnc[nH]1)c1cn(CCc2ccc(O)c(Br)c2)nn1 | >75% | >75% | >75% | – | – | – | – | – | –
10 | – | – | – | COc1ccc(Cn2cc(C(=O)NCCNC(=N)N)nn2)cc1Br.O=C(O)C(F)(F)F | >75% | >75% | >75% | – | – | – | – | – | –
11 | 104 µM | 32.6 µM | 72.9 µM | COc1ccc(CCn2cc(C(=O)NCCc3ccc(O)cc3)nn2)cc1Br | 18.7% | 35% | 28.2% | Non-toxic | Non-toxic | Non-toxic | Non-toxic | Non-toxic | –
12 | – | – | – | COc1ccc(CCn2cc(C(=O)NCCCCN)nn2)cc1Br.O=C(O)C(F)(F)F | >75% | >75% | >75% | – | – | – | – | – | –
13 | 67.8 µM | 8.8 µM | 40.7 µM | COc1ccc(CCn2cc(C(=O)NCCc3cc(Br)c(O)c(Br)c3)nn2)cc1Br | 5.9% | 29.7% | 28.8% | Non-toxic | Non-toxic | Non-toxic | Non-toxic | Non-toxic | Toxic
14 | – | – | – | COc1ccc(Cn2cc(C(=O)NCCCCN)nn2)cc1Br.O=C(O)C(F)(F)F | >75% | >75% | >75% | – | – | – | – | – | –
15 | – | – | – | COc1ccc(Cn2cc(C(=O)NCCCN)nn2)cc1Br.O=C(O)C(F)(F)F | >75% | >75% | >75% | – | – | – | – | – | –
16 | – | – | – | COc1ccc(Cn2cc(C(=O)NCCCNC(=N)N)nn2)cc1Br.O=C(O)C(F)(F)F | >75% | >75% | >75% | – | – | – | – | – | –
17 | – | – | – | COc1ccc(CCn2cc(C(=O)NCCCNC(=N)N)nn2)cc1Br.O=C(O)C(F)(F)F | >75% | >75% | >75% | – | – | – | – | – | –
18 | – | – | – | COc1ccc(CCn2cc(C(=O)NCCc3cnc[nH]3)nn2)cc1Br | >75% | >75% | >75% | – | – | – | – | – | –
19 | 134 µM | 40 µM | 97.3 µM | COc1ccc(Cn2cc(C(=O)NCCc3ccc(O)cc3)nn2)cc1Br | 20.7% | 38.3% | 31.2% | Non-toxic | Non-toxic | Non-toxic | Non-toxic | Non-toxic | –
20 | – | – | – | COc1ccc(Cn2cc(C(=O)NCCCCNC(=N)N)nn2)cc1Br.O=C(O)C(F)(F)F | >75% | >75% | >75% | – | – | – | – | – | –
21 | – | – | – | COc1ccc(CCn2cc(C(=O)NCCN)nn2)cc1Br.O=C(O)C(F)(F)F | >75% | >75% | >75% | – | – | – | – | – | –
22 | – | – | – | COc1ccc(CCn2cc(C(=O)NCCCCNC(=N)N)nn2)cc1Br.O=C(O)C(F)(F)F | >75% | >75% | >75% | – | – | – | – | – | –
23 | – | – | – | COc1ccc(CCn2cc(C(=O)NCCCN)nn2)cc1Br.O=C(O)C(F)(F)F | >75% | >75% | >75% | – | – | – | – | – | –
24 | 96 µM | 26.6 µM | 83.2 µM | O=C(NCCc1cc(Br)c(O)c(Br)c1)c1cn(CCc2cc(Br)c(O)c(Br)c2)nn1 | 29.3% | 40.32% | 38.7% | Non-toxic | Non-toxic | Non-toxic | Non-toxic | Non-toxic | –
